Results as given in ChEMBL document CHEMBL3351820, “Development of novel membrane active lipidated peptidomimetics active against drug resistant clinical isolates” (Bioorg Med Chem, 2014).
Values after ≈ are worked out from the molar mass of the structure shown. Active and inactive are the calls of the source. No cut-off for these calls is given here. Where a SMILES comes first, the peptide text is derived from it. [ ]: non-standard residue; d: D form. The star is where a group is joined. Myristoyl = CCCCCCCCCCCCCC(=O)*; 3Abz = Nc1cccc(C(=O)O)c1; Orn = NCCC[CH](N)C(=O)O

Key:
[1] = tested on: Aspergillus fumigatus; experiment: Antifungal activity against fluconazole-resistant Aspergillus fumigatus IGMC/LM1/0336 after 24 hrs by M27-A method; type: functional; settings: IGMC/LM1/0336, 24 h
Procedure, shortened: (§1)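 Fungi at 2.5×10^3 cfu/mL in RPMI 1640 (L-glutamine, no glucose or NaHCO3, pH 7.0 with 0.165 M MOPS). Mixed 1:1 with serial 2-fold dilutions in water, incubated at 37 °C with shaking, 24 h for A. fumigatus and 48–72 h for C. albicans. Growth read by absorbance at 600 nm. MIC taken as the lowest concentration with no growth.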

[2] = tested on: Aspergillus niger; experiment: Antifungal activity against Aspergillus niger ATCC 64028 after 24 hrs by M27-A method; type: functional; settings: ATCC 64028, 24 h
Procedure, shortened: (§2)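 Fungi at 2.5×10^3 cfu/mL in RPMI 1640 (L-glutamine, no glucose or NaHCO3, buffered pH 7.0 with 0.165 M MOPS), mixed 1:1 with serial 2-fold aqueous dilutions. Incubated at 37 °C with shaking, 24 h for Aspergillus, 48-72 h for Candida and Cryptococcus; A600 read. MIC taken as lowest concentration with no growth.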

[3] = tested on: Escherichia coli; experiment: Bactericidal activity against Escherichia coli MTCC 0723 at 4 to 8 times MIC by time-kill assay; type: functional, organism-based
Procedure, shortened: (§3)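 Time-kill: mid-log cells (2×10^5 CFU/mL) in MHB, untreated or exposed at 1, 2, 4 and 8×MIC at 37 °C. Aliquots taken at 0, 15, 30, 60, 120 and 240 min, serially 10-fold diluted, plated on Mueller-Hinton agar for 18 h at 37 °C. Log CFU/mL plotted against time versus untreated control; two independent experiments in triplicate.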

[4] = tested on: Escherichia coli; experiment: Growth inhibition of Escherichia coli MTCC 0723 at 2 times MIC by time-kill assay; type: functional, organism-based; procedure, shortened: as §3
[5] = tested on: Escherichia coli; experiment: Bactericidal activity against Escherichia coli MTCC 0723 assessed as log reduction in bacterial growth at 4 to 8 times MIC up to 30 mins by time-kill assay relative to control; type: functional; procedure, shortened: as §3
[6] = tested on: Staphylococcus aureus; experiment: Bactericidal activity against Staphylococcus aureus MTCC 3160 assessed as log reduction in bacterial growth at 4 to 8 times MIC up to 30 mins by time-kill assay relative to control; type: functional; procedure, shortened: as §3
[7] = tested on: Staphylococcus aureus; experiment: Bactericidal activity against Staphylococcus aureus MTCC 3160 at 4 to 8 times MIC by time-kill assay; type: functional, organism-based; procedure, shortened: as §3
[8] = tested on: Staphylococcus aureus; experiment: Growth inhibition of Staphylococcus aureus MTCC 3160 at 2 times MIC by time-kill assay; type: functional, organism-based; procedure, shortened: as §3
[9] = Membrane permeabilization activity assessed as release of calcein from PE/PG liposomes at 4 ug/ml after 5 mins by spectrofluorimetry; type: ADME
Procedure, shortened: (§4)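 Calcein-loaded LUVs, PE/PG (bacterial mimic) or PC/PE/PI/ergosterol (fungal mimic), exposed to 1-20 μg/mL for 5 min before fluorescence reading. Triton X-100 in Tris-HCl/NaCl/EDTA buffer sets 100% leakage; % leakage = 100(F−F0)/(Ft−F0). Run in triplicate, two independent experiments, mean ± SD.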

[10] = Membrane permeabilization activity assessed as release of calcein from PC/PE/PI/ergosterol liposomes at 20 ug/ml after 5 mins by spectrofluorimetry; type: ADME; procedure, shortened: as §4
[11] = Membrane permeabilization activity assessed as release of calcein from PE/PG liposomes at 20 ug/ml after 5 mins by spectrofluorimetry; type: ADME; procedure, shortened: as §4
[12] = Membrane permeabilization activity assessed as release of calcein from PC/PE/PI/ergosterol liposomes at 4 ug/ml after 5 mins by spectrofluorimetry; type: ADME; procedure, shortened: as §4
[13] = tested on: Escherichia coli; experiment: Membrane disruption effect in Escherichia coli MTCC 0723 assessed as surface blebs and aggregation at 4 times MIC by scanning electron microscopy; type: functional, organism-based
Procedure, shortened: (§5)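 SEM: E. coli and S. aureus at 1×10^6 CFU/mL in 10 mM PBS pH 7.4 with 100 mM NaCl, exposed at 4×MIC at 37 °C. […] After 30 min, cells fixed in 4% glutaraldehyde/0.2 M cacodylate for 3 h at 4 °C, ethanol-dehydrated, HMDS-dried, gold-coated (~20 nm).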

[14] = tested on: Staphylococcus aureus; experiment: Membrane disruption effect in Staphylococcus aureus MTCC 3160 assessed as surface blebs and aggregation at 4 times MIC by scanning electron microscopy; type: functional, organism-based; procedure, shortened: as §5
[15] = tested on: Escherichia coli; experiment: Binding affinity to Escherichia coli plasmid DNA at 12 ug/ml after 1 hr by gel retardation assay
Procedure, shortened: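 Gel retardation: 100 ng plasmid DNA from E. coli PGI/DML02292 mixed with varying peptide amounts in binding buffer (10 mM Tris-HCl pH 8.0, 5% glycerol, 1 mM EDTA, 1 mM DTT, 20 mM KCl, 50 μg/mL BSA). Held 1 h at room temperature, then run on 1% agarose in 0.5× TBE. Polymyxin B as standard.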

[16] = tested on: Staphylococcus aureus; experiment: Antibacterial activity against methicillin-resistant Staphylococcus aureus PGI/ DML03149 clinical isolate after 16 days by serial passage resistance development assay; type: functional, organism-based
Procedure, shortened: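 MRSA clinical isolate serially passaged for 16 days. Each day MICs were set up in microtiter wells over doubling-dilution concentrations, 18 h incubation. Cells from triplicate wells at the concentration still permitting visible growth were diluted to about 2×10^5 CFU/mL to seed the next exposure. MIC was tracked across passages.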

[17] = Proteolytic stability assessed as alpha-chymotrypsin (unknown origin)-mediated degradation after 4 days by analytical RP-HPLC; type: ADME, Homo sapiens; settings: 96 h
Procedure, shortened: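 Peptide (1 mg/mL sample solution) and enzyme solution (1 mg per 50 mL) in 0.1 M NH4HCO3 pH 8.2, combined with buffer and incubated at 37 °C. Aliquots taken over time, quenched with 10% formic acid. Remaining peptide quantified by C18 RP-HPLC with a water/acetonitrile gradient (0.05% TFA); enzyme-free control run alongside.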

[18] = tested on: Plasma; experiment: Stability in human plasma after 24 hrs by analytical RP-HPLC; type: ADME, cell-free
Procedure, shortened: (§6)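 Heparinized fresh human plasma (1 mL) plus 50 μL of a […] aqueous stock, incubated at 37 °C. At intervals, 100 μL aliquots precipitated with 200 μL 95% ethanol, held 15 min at 4 °C, spun at 18,000 g for 2 min. Supernatant analysed by C18 RP-HPLC.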

[19] = Stability in human plasma after 4 days by analytical RP-HPLC; type: ADME, cell-free; settings: read-out: Stability; procedure, shortened: as §6
[20] = tested on: Escherichia coli; experiment: Antibacterial activity against Escherichia coli MTCC 0723 after 18 hrs by micro dilution broth assay; type: functional; settings: MTCC 0723, 18 h
Procedure, shortened: (§7)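 Broth microdilution (modified CLSI): mid-log inoculum at 10^5 CFU/mL in Mueller-Hinton broth; serial 2-fold dilutions of sample in 0.001% acetic acid with 0.2% BSA added. Incubated overnight at 37 °C with agitation; A600 read at 18 h. Drug-free culture and uninoculated broth as controls; triplicate.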

[21] = tested on: Escherichia coli; experiment: Antibacterial activity against imipenem-resistant Escherichia coli PGI/ DML02292 clinical isolate after 18 hrs by micro dilution broth assay; type: functional; settings: PGI/ DML02292, 18 h
[22] = tested on: Pseudomonas aeruginosa; experiment: Antibacterial activity against Pseudomonas aeruginosa MTCC 2295 after 18 hrs by micro dilution broth assay; type: functional; settings: MTCC 2295, 18 h; procedure, shortened: as §7
[23] = tested on: Staphylococcus aureus; experiment: Antibacterial activity against Staphylococcus aureus MTCC 3160 after 18 hrs by micro dilution broth assay; type: functional; settings: MTCC 3160, 18 h; procedure, shortened: as §7
[24] = tested on: Staphylococcus aureus; experiment: Antibacterial activity against methicillin-resistant Staphylococcus aureus PGI/ DML03149 clinical isolate after 18 hrs by micro dilution broth assay; type: functional; settings: PGI/ DML03149, 18 h
[25] = tested on: Bacillus subtilis; experiment: Antibacterial activity against Bacillus subtilis MTCC 2763 after 18 hrs by micro dilution broth assay; type: functional; settings: MTCC 2763, 18 h; procedure, shortened: as §7
[26] = Hemolytic activity in human RBCs; type: ADME, cell-based, Erythrocyte; settings: red blood cells (RBCs)
Procedure, shortened: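 Washed fresh human erythrocytes, 4% (v/v) in PBS (35 mM phosphate, 150 mM NaCl, pH 7.2), mixed 1:1 with 2-fold dilutions in PBS. Incubated 1 h at 37 °C without agitation, then centrifuged at 1000 g for 5 min. Supernatant hemoglobin read at 440 nm; % hemolysis = 100(A−A0)/(At−A0).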

[27] = Therapeutic index, ratio of HC50 for human RBCs to MIC for Escherichia coli MTCC 0723; settings: red blood cells (RBCs), read-out: TI
[28] = Therapeutic index, ratio of HC50 for human RBCs to MIC for Staphylococcus aureus MTCC 3160; settings: red blood cells (RBCs), read-out: TI
[29] = tested on: Candida albicans; experiment: Antifungal activity against Candida albicans ATCC 24433 after 48 to 72 hrs by M27-A method; type: functional; procedure, shortened: as §2
[30] = tested on: Candida albicans; experiment: Antifungal activity against fluconazole-resistant Candida albicans PGI/ DML0109 clinical isolate after 48 to 72 hrs by M27-A method; type: functional; procedure, shortened: as §1
[31] = tested on: Cryptococcus neoformans; experiment: Antifungal activity against Cryptococcus neoformans ATCC 2344 after 48 to 72 hrs by M27-A method; type: functional; procedure, shortened: as §2
[32] = tested on: Aspergillus fumigatus; experiment: Antifungal activity against Aspergillus fumigatus ATCC 42203 after 24 hrs by M27-A method; type: functional; settings: ATCC 42203, 24 h; procedure, shortened: as §2

SMILES: CCCCCCCCCCCCCC(=O)Nc1cccc(C(=O)NC(CCCN)C(=O)NC(CCCN)C(=O)NC(CCCN)C(=O)NC(CCCN)C(N)=O)c1 (configuration not stated) ({Myristoyl-3Abz}-[Orn][Orn][Orn][Orn]-NH2; configuration not given here)
- MIC [1]: 4 µg/mL (≈ 4.98 µM)
- MIC [2]: 3 µg/mL (≈ 3.74 µM)
- Activity [3]: Active
- growth inhibition (GI) [4]: Active
- FC [5]: 5
- FC [6]: 5
- Activity [7]: Active
- growth inhibition (GI) [8]: Active
- Activity [9]: 58%
- Activity [10]: 77%
- Activity [11]: 93%
- Activity [12]: 29%
- Activity [13]: Active
- Activity [14]: Active
- Activity [15]: inactive
- Activity [16]: Active
- Stability [17]: Stable
- Stability [18]: Stable
- remaining at 96 h [19]: 76%
- MIC [20]: 1.25 µg/mL (≈ 1.56 µM)
- MIC [21]: 3.1 µg/mL (≈ 3.86 µM)
- MIC [22]: 2 µg/mL (≈ 2.49 µM)
- MIC [23]: 1.5 µg/mL (≈ 1.87 µM)
- MIC [24]: 2 µg/mL (≈ 2.49 µM)
- MIC [25]: 10 µg/mL (≈ 12.5 µM)
- HC50 [26]: 500 µg/mL
- selectivity ratio [27]: 400
- selectivity ratio [28]: 333
- MIC [29]: 3.1 µg/mL (≈ 3.86 µM)
- MIC [30]: 4 µg/mL (≈ 4.98 µM)
- MIC [31]: 6.25 µg/mL (≈ 7.78 µM)
- MIC [32]: 2.25 µg/mL (≈ 2.8 µM)
